In ChEMBL document CHEMBL1134602, “A new class of symmetric bisbenzimidazole-based DNA minor groove-binding agents showing antitumor activity” (J Med Chem, 2001):

What was measured:
Mus musculus [1] = species: Mus musculus; test: Total score was determined, adult female nude mice; assay type: functional
Mus musculus [2] = test: Activity was determined in sc human tumor xenograft (hallow fiber) assays, adult female nude mice; assay type: functional
Mus musculus [3] = test: Activity was determined in ip human tumor xenograft (hallow fiber) assays in adult female nude mice; assay type: functional
A2780 = test: Antitumor activity of compound for 96-h exposure in A2780 human ovarian cell line; assay type: functional, cell-based; conditions: A2780, 96 h
In short: (§1)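 Cells grown as monolayers in DMEM with 10% fetal bovine serum, 2 mM glutamine and 0.5 µg/mL hydrocortisone, in 6% CO2. Seeded at 3000-5000/well and attached overnight. Serial drug dilutions (compound dissolved in 10% DMSO) added to quadruplicate wells, 96 h. Fixed with TCA, stained with SRB, absorbance read at 540 nm. IC50 is the concentration giving 50% of control absorbance. Resistance factor is resistant-subline IC50 divided by parent IC50.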

CH1 [4] = test: Antitumor activity of compound for 96-h exposure in CH1 human ovarian cell line; assay type: functional, cell-based; conditions: CH1, 96 h; in short: as §1
A2780cisR = test: Antitumor activity of compound for 96-h exposure in A2780cisR (acquired resistance to cisplatin) human ovarian cell line; assay type: functional, cell-based; in short: as §1
SK-OV-3 [5] = test: Antitumor activity of compound for 96-h exposure in SKOV-3 human ovarian cell line; assay type: functional, cell-based; conditions: SK-OV-3, 96 h; in short: as §1
[6] = Resistance factor was determined using the ratio of resistance of resistant cell line and its parent cell line
CH1 [7] = test: In vivo antitumor activity was determined after a dose of 4 mg/kg (ip) using hollow fiber assay with (ip)implanted CH1 cells; assay type: functional, Homo sapiens
In short: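 CH1 cells trypsinized, seeded at 1 × 10^7 cells/mL into 2-cm PVDF fibers, heat-sealed and incubated 3 days. Fibers then implanted ip in nude mice. Next day a single 4 mg/kg ip dose given, or vehicle (10% DMSO/90% arachis oil). Fibers retrieved six days later; viable cells measured by MTT absorbance at 540 nm and expressed as % treated/control.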

OVCAR-3 = test: In vivo antitumor activity was determined after a dose of 4.5 mg/kg (ip) using hollow fiber assay against OVCAR-3 human ovarian carcinoma cells (ip-implanted fibers); assay type: functional
SK-OV-3 [8] = test: Growth inhibitory activity of compound for 96-h exposure in SKOV-3 cell line; assay type: functional, cell-based; conditions: Homo sapiens, SK-OV-3, 96 h; in short: as §1
SK-OV-3 [9] = test: Growth inhibitory activity of compound for 24-h exposure in SKOV-3 cell line; assay type: functional, cell-based; conditions: Homo sapiens, SK-OV-3, 24 h
In short: (§2)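 SKOV-3 monolayers treated with serially diluted drug in quadruplicate wells. Drug aspirated after 2, 6 or 24 h and replaced with fresh medium for the rest of a 96-h period. Growth measured by TCA fixation, SRB staining and absorbance at 540 nm. IC50 is the concentration halving mean absorbance relative to untreated controls.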

SK-OV-3 [10] = test: Growth inhibitory activity of compound for 2-h exposure in SKOV-3 cell line; assay type: functional, cell-based; conditions: Homo sapiens, SK-OV-3, 2 h; in short: as §2
SK-OV-3 [11] = test: Growth inhibitory activity of compound for 6-h exposure in SKOV-3 cell line; assay type: functional, cell-based; conditions: Homo sapiens, SK-OV-3, 6 h; in short: as §2

| SMILES | Total score (Mus musculus [1]) | Subcut score (Mus musculus [2]) | Ip score (Mus musculus [3]) | IC50 (A2780) [nM] | IC50 (CH1 [4]) [nM] | IC50 (A2780cisR) [nM] | IC50 (SK-OV-3 [5]) [nM] | RF [6] | T/C (CH1 [7]) | T/C (OVCAR-3) | IC50 (SK-OV-3 [8]) [nM] | IC50 (SK-OV-3 [9]) [nM] | IC50 (SK-OV-3 [10]) [nM] | IC50 (SK-OV-3 [11]) [nM] |
| --- | --- | --- | --- | --- | --- | --- | --- | --- | --- | --- | --- | --- | --- | --- |
| COc1ccc(-c2nc3cc(-c4ccc5[nH]c(-c6ccc(OC)cc6)nc5c4)ccc3[nH]2)cc1 | 8 | 0 | 8 | 13500 | 3800 | 5100 | 16500 | – | – | – | – | – | – | – |
| CN(C)CCCOc1ccc(-c2nc3cc(-c4ccc5nc(-c6ccc(OCCCN(C)C)cc6)[nH]c5c4)ccc3[nH]2)cc1 | 16 | 4 | 12 | 235 | 240 | 115 | 375 | 5.8 | 0.79 | 0.56 | 100 | 115 | 330 | 105 |
| Oc1ccc(-c2nc3ccc(-c4ccc5nc(-c6ccc(O)cc6)[nH]c5c4)cc3[nH]2)cc1 | 10 | 0 | 10 | 4300 | 1050 | 2700 | 16000 | – | – | – | – | – | – | – |
| COc1cccc2c1C(=O)c1c(O)c3c(c(O)c1C2=O)C[C@@](O)(C(=O)CO)C[C@@H]3O[C@H]1C[C@H](N)[C@H](O)[C@H](C)O1 [DOXORUBICIN] | – | – | – | – | – | – | – | 90 | – | – | – | – | – | – |
| CN1CCN(c2ccc3[nH]c(-c4ccc5[nH]c(-c6ccc(O)cc6)nc5c4)nc3c2)CC1 [HOECHST 33258] | – | – | – | 12000 | 26500 | 9500 | > 100000 | – | – | – | – | – | – | – |
